What was measured:
[1] = system: A549; test: Cytotoxicity against human A549 cells after 48 hrs by MTT assay; assay type: functional, cell-based; conditions: A549, 48 h
In short: (§1)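 Cells seeded at 10,000 cells/100 μl in medium with 10% serum and left 24 h in a humid 5% CO2 chamber to adhere. Compounds were then added at a range of concentrations for 48 h. MTT (5 mg/mL stock in PBS, 10 μl per well) was added for 2 h.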

[2] = system: MDA-MB-231; test: Cytotoxicity against human MDA-MB-231 cells after 48 hrs by MTT assay; assay type: functional, cell-based; conditions: MDA-MB-231, 48 h; in short: as §1
[3] = system: MRC5; test: Cytotoxicity against human MRC5 cells after 48 hrs by MTT assay; assay type: cell-based; conditions: MRC5, 48 h; in short: as §1
[4] = system: SK-N-SH; test: Cytotoxicity against human SK-N-SH cells after 48 hrs by MTT assay; assay type: functional, cell-based; in short: as §1

Structure (SMILES) | IC50 [1] [µM] | IC50 [2] [µM] | IC50 [3] [µM] | IC50 [4] [µM]
O=C1Nc2ccccc2C1(c1c[nH]c2ccc(Cl)cc12)c1c[nH]c2ccc(Cl)cc12 | > 100 | 10 | > 100 | 1.31
O=C1Nc2ccccc2C1(c1c[nH]c2ccc([N+](=O)[O-])cc12)c1c[nH]c2ccc([N+](=O)[O-])cc12 | 7.9 | 9.98 | > 100 | 0.99
Cc1[nH]c2ccc([N+](=O)[O-])cc2c1C1(c2c(C)[nH]c3ccc([N+](=O)[O-])cc23)C(=O)Nc2ccccc21 | 0.89 | 99.4 | > 100 | 0.94
N#Cc1ccc2[nH]cc(C3(c4c[nH]c5ccc(C#N)cc45)C(=O)Nc4ccccc43)c2c1 | 0.97 | 99.1 | > 100 | 0.94
COC(=O)c1ccc2[nH]cc(C3(c4c[nH]c5ccc(C(=O)OC)cc45)C(=O)Nc4ccccc43)c2c1 | 0.75 | > 100 | > 100 | 0.98
O=C1Nc2ccccc2C1(c1c(-c2ccccc2)[nH]c2ccccc12)c1c(-c2ccccc2)[nH]c2ccccc12 | 8.91 | > 100 | > 100 | 9.6
Cc1[nH]c2ccc([N+](=O)[O-])cc2c1C1(c2c(C)[nH]c3ccc([N+](=O)[O-])cc23)C(=O)Nc2ccc(Cl)cc21 | 69.4 | 10.1 | > 100 | 1.23
O=C1Nc2ccc(Cl)cc2C1(c1c(-c2ccccc2)[nH]c2ccccc12)c1c(-c2ccccc2)[nH]c2ccccc12 | > 100 | > 100 | > 100 | > 100
COC(=O)c1ccc2[nH]cc(C3(c4c[nH]c5ccc(C(=O)OC)cc45)C(=O)Nc4ccc(Cl)cc43)c2c1 | 71.5 | 10 | > 100 | 9.9
O=C1Nc2ccc(Cl)cc2C1(c1c[nH]c2ccc(Br)cc12)c1c[nH]c2ccc(Br)cc12 | > 100 | > 100 | > 100 | 1.04
O=C1Nc2ccccc2C1(c1c[nH]c2ccc(Br)cc12)c1c[nH]c2ccc(Br)cc12 | 0.96 | 9.95 | > 100 | 0.93
O=C1Nc2ccccc2C1(c1c[nH]c2ccccc12)c1c[nH]c2ccccc12 | 1.23 | > 100 | > 100 | 0.9
Cc1[nH]c2ccccc2c1C1(c2c(C)[nH]c3ccccc23)C(=O)Nc2ccccc21 | 0.92 | > 100 | > 100 | 0.98
Cn1cc(C2(c3cn(C)c4ccccc34)C(=O)Nc3ccccc32)c2ccccc21 | > 100 | > 100 | > 100 | 1.32
COc1cccc2c1C(=O)c1c(O)c3c(c(O)c1C2=O)C[C@@](O)(C(=O)CO)C[C@@H]3O[C@H]1C[C@H](N)[C@H](O)[C@H](C)O1 [DOXORUBICIN] | 15.1 | 8.14 | 14.8 | 0.97
c1ccc2[nH]ccc2c1 [INDOLE] | > 100 | > 100 | 15.6 | 1.78
O=C1Nc2ccccc2C1=O [ISATIN] | 13.5 | > 100 | > 100 | 9.84
